This is an account of results in article PMC3516907 (ChemMedChem, 2010).

For test [1], the system named is endogenous ER in MCF7 breast cancer cells. The experiment in a line: ER degradation in MCF7 cells by western blotting. Type of test: cell-based, human. The note with it: with/without proteasome inhibitor epoxomicin (Fig 3B). In a few lines:
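MCF7 cells at 70% confluence, held at least 24 h in RPMI with 5% charcoal-dextran FBS, were treated 48 h (DMSO vehicle). Lysis was 1 h on ice in Tris/NaCl/NP40/Triton X-100 buffer with protease inhibitors, with Bradford protein assay. Equal protein ran on 10% SDS-PAGE and was blotted to PVDF. Anti-ER was applied overnight at 4°C, secondary 1 h at room temperature. Detection was ECL/film, reprobed for β-actin loading.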

A further test has as its system ER in MCF7 cells. The experiment in a line: ER degradation in MCF7 cells by immunofluorescence. Type of test: cell-based, human. In a few lines:
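MCF7 cells were grown on ethanol/UV-sterilised coverslips for 24 h, then switched to phenol-red-free RPMI with 5% charcoal/dextran-treated FBS. Compounds were diluted in this medium from a DMSO vehicle and applied for 48 h. Cells were fixed in 4% PFA, permeabilised with 0.2% Triton X-100, and blocked in 10% goat serum/0.1% BSA in PBST. Staining used anti-ER with an Alexa Fluor 488 secondary and DAPI mounting, imaged by inverted fluorescence microscopy.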

As to `C[C@]12CC[C@@H]3c4ccc(O)cc4CC[C@H]3[C@@H]1CC[C@@H]2O` [E2, 17β-estradiol], the “proteasome dependence of ER degradation (western blot)” value in test [1] is recorded as “confirmed via western blotting”. Further, the “ER signal by immunofluorescence on co-treatment with epoxomicin” value in the test on ER in MCF7 cells (48h, 25 μM PROTACs or 10 nM E2 plus epoxomicin (Fig 3A bottom row)) is listed as “blocked by co-treatment with epoxomicin”.
As to -Leu-Ala-Pro^OHTyr-Ile-Bzl [PROTAC 24], in test [1], the “proteasome dependence of ER degradation (western blot)” value is on record as “confirmed via western blotting”. Also, the “ER signal (green, FITC) by immunofluorescence vs DMSO control” value in the test with ER in MCF7 cells (48h treatment, 25 μM PROTACs, 10 nM E2 (Fig 3A top row)) was “attenuation of ER signal (green) was observed”.
